Assay results collected from several papers.
Cell line: MDA-MB-231
Observed: cell growth or viability

COc1cccc2c1C(=O)c1c(O)c3c(c(O)c1C2=O)C[C@@](O)(C(=O)CO)C[C@@H]3O[C@H]1C[C@H](N)[C@H](O)[C@H](C)O1  GI50 (MTT; 72 h): 0.0533 µM
COc1ccc(OC)c(CN2CCc3cc(O)c(OC)cc3C2)c1  GI50 (WST-1; 96 h): 37 µM
Cc1cc2c(cc1N1C(=O)c3cccc4c(CCCO)ccc(c34)C1=O)n(C)c(=O)n2C (racemic)  GI50 (resazurin): > 10 µM
COc1cc2c(cc1O)CCN(Cc1cc(Br)c(OC)c(OC)c1)C2  GI50 (WST-1; 96 h): 0.2 µM
COc1cc2c(cc1OS(N)(=O)=O)CCN(Cc1ccc(OC)c(OC)c1OC)C2  GI50 (WST-1; 96 h): 11.9 µM
CC(=O)c1c(C)c2cnc(Nc3ccc(N4CCNCC4)cn3)nc2n(C2CCCC2)c1=O  GI50 (resazurin): 0.25 µM
CCOc1c(OC)cc(CN2CCc3cc(OS(N)(=O)=O)c(OC)cc3C2)cc1OC  GI50 (WST-1; 96 h): 0.07 µM
COc1cc2c(cc1O)CC[C@@H]1[C@@H]2CC[C@]2(C)[C@@H](O)CC[C@@H]12  GI50 (48 h): 1.7 µM
COc1cc2c(cc1OS(N)(=O)=O)CCN(Cc1cc(Cl)c(OC)c(OC)c1)C2  GI50 (WST-1; 96 h): 0.04 µM
COc1ccc(OC)c(CN2CCc3cc(OS(N)(=O)=O)c(OC)cc3C2)c1  GI50 (WST-1; 96 h): 1.85 µM
